MEKK3 PB1 HTS: modulators of MEKK3-MEK5 PB1 binding, primary screen, biochemical, wildtype MEKK3, multiplex bead flow cytometry, Alexa488-MEK5; Mitogen-activated protein kinase kinase kinase 3 (Homo sapiens), Q99759; bead-based flow cytometry, Alexa488-MEK5 binding to MEKK3; actives lie on both sides; 0 = blocked by unlabeled MEK5, 100 = vehicle; binding response (% of control), % at 10 µM; 290,000 tested, 1.4% active; AID 1529, 2009;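 active means binding response more than 3 SD above or below the average of its plate-row segment, actives on both sides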;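 further: Alexa488 bead fluorescence after subtracting the streptavidin-only scavenger bead signal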
PREPL inh: PREPL enzyme inhibitors, primary screen, biochemical, fluorescence polarization. Prolyl endopeptidase-like (Homo sapiens), Q4J6C6. recombinant PREPL, fluorescence polarization activity-based probe. inhibition, % at 5.96 µM. 320,000 tested, 0.68% active; in the data active means inhibition above about 43%
Apaf1 inhib: inhibitors of human Apaf-1 apoptosome, primary screen, biochemical, DEVD-Rh110 fluorescence, uHTS; 330,000 tested, 0.71% active; AID 489030, 2010; Apoptotic protease-activating factor 1 (Homo sapiens), O14727; inhibition, % at 20 µM; reconstituted apoptosome caspase-3 activity; active means inhibition of at least 40% at 20 µM
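Medium: Hepes buffer, pH 7.5 / System: biochemical Apaf-1 apoptosome reconstitution / Measured by: Rh110 fluorescence, excitation 480 nm, emission 540 nm / Times: compound with Apaf-1, dATP, procaspase-3 30 min, then 50 min reaction, room temperature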
MEKK2mut PB1 HTS: MEK5 binding signal on mutant MEKK2 PB1, primary screen, biochemical, multiplex bead flow cytometry, Alexa488-MEK5. Alexa488-MEK5 binding to MEKK2 mutant. percent response, % at 10 µM. 290,000 tested, 0.35% active. AID 1530, 2009; in the data active means percent response above about 24%, passing the limit was not always enough
UBC13 polyUb: UBC13 polyubiquitin chain formation inhibitors, primary screen, biochemical, TR-FRET, uHTS. Ubiquitin-conjugating enzyme E2 N (Homo sapiens), P61088. 330,000 tested, 0.47% active. inhibition, % at 20 µM; in the data active means inhibition above about 45%, passing the limit was not always enough
MEKK2 WT-MEK5: modulators of MEK5 binding to wildtype MEKK2, primary screen, biochemical, multiplex bead flow cytometry, Alexa488-MEK5 | Mitogen-activated protein kinase kinase kinase 2 (Homo sapiens), Q9Y2U5 | 290,000 tested, 1.1% active | Alexa488-MEK5 binding to MEKK2 WT; actives lie on both sides | binding response (% of control), % at 10 µM | AID 1531, 2009; in the data active means binding response below about 67% or above about 130%
Hits are given with their value; n = inactive; x = no result given; [ ] = remark or other dose. A selection: hits, their analogues and other compounds. The true share with any hit is near 3.1%.

SMILES | MEKK3 PB1 HTS | PREPL inh | Apaf1 inhib | MEKK2mut PB1 HTS | UBC13 polyUb | MEKK2 WT-MEK5
COC(=O)C1=C(C)NC(=S)NC1c1ccco1 (centres undefined) | n | n | n | n | n | n
NC(=O)c1c(NC(=O)Cc2ccccc2)sc2c1CCN(Cc1ccccc1)C2 | n | n | n | n | n | n
O=C(C1CCN(Cc2ccc(Cl)cc2)CC1)N1CCN(C(c2ccccc2)c2ccccc2)CC1 | n | n | n | n | n | 145.0
Cc1ccc(/C=C2\SC(=O)N(CCNC(=O)C3CSC4(C)CCC(=O)N34)C2=O)cc1 (centres undefined) | x | n | n | x | n | x
O=C(NCCCl)Nc1ccccc1OCCOc1ccccc1NC(=O)NCCCl | n | n | n | n | n | n
O=C(c1ccccc1)c1ccc(CN2C(=O)c3ccccc3C2=O)o1 | n | n | n | n | n | n
COc1cccc(/C=C2\SC(=S)N(C(C(=O)O)c3ccccc3)C2=O)c1OC (centres undefined) | n | n | n | n | n | -4.0
CCOC(=O)/C(=C/c1ccc(OC(=O)c2ccccc2)cc1)C(C)=O | n | n | n | n | n | 4.0
Oc1c(Cl)cc(Cl)cc1Sc1cc(Cl)cc(Cl)c1O | n | 48.0 | n | n | n | n
COc1ccccc1N1CCN(C(=O)C2C3C=CC4(CN(Cc5ccccc5Cl)C(=O)C24)O3)CC1 (centres undefined) | 82.0[inhibitor] | n | n | n | n | n
CCC(OC(=O)c1nsc(Cl)c1Cl)C(=O)NC(C)(C)C (centres undefined) | n | n | n | n | n | 12.0
Cc1c(C(c2cccc(Br)c2)c2c(C)n(C)n(-c3ccccc3)c2=O)c(=O)n(-c2ccccc2)n1C | n | n | n | n | n | n
CCOc1cccc(CNc2ccc(O)cc2)c1OCc1ccc(Cl)cc1Cl | x | n | n | x | n | x
C#CCOCCOCCOCCNc1nc(N2CCN(C(=O)[C@H](CCCCN)n3cc(C(N)[C@H](C)CC)nn3)CC2)nc(N2CCN(C(=O)[C@H](CCC(=O)O)n3cc(C(N)[C@H](C)CC)nn3)CC2)n1 (some centres undefined) | n | n | n | n | n | n
Cc1oc2c(c1C(=O)NCc1cccnc1)C(=O)c1ccccc1C2=O | n | n | 86 | n | n | n
CCOc1ccc(NCc2cccn2-c2nnc(N3CCC(C(=O)NCCCN4CCCCC4C)CC3)s2)cc1 (centres undefined) | n | n | n | 33 | n | 147
CCCN1CCCc2cc(CN)ccc21 | n | 63.3 | 83.9 | n | n | n
CCCN1CCN(C(=O)C2CCN(S(=O)(=O)c3ccc4c(c3)NC(=O)C(C)S4)CC2)CC1 (centres undefined) | n | n | n | 25.0 | n | 51.0
CC(=O)N1c2ccc(S(=O)(=O)N(C)CC(=O)NC3CCCCC3C)cc2CC1C (centres undefined) | n | n | n | n | n | n
C=CCn1c(NC(=O)c2ccc(Br)o2)c(S(=O)(=O)c2ccccc2)c2nc3ccccc3nc21 | n | n | 63 | n | n | n
CCCCc1nc(N2CCN(C(=O)c3ccco3)CC2)c(C#N)c2c1CCCC2 | n | n | 42 | n | n | n
CSc1cccc(NC(=O)c2cc(S(=O)(=O)N3CCc4ccccc43)cn2C)c1 | n | n | n | n | n | n
COC(=O)c1nc(N)sc1-c1ccc(Cl)c(Cl)c1 | n | n | n | n | n | n
CC(C)(C)NC(=O)C(c1ccccn1)N(C(=O)c1csnn1)C1CCCC1 (centres undefined) | n | n | n | n | n | n
CC1CCCC(NC(=O)CN(C)CC(=O)Nc2ccc(F)cc2)C1C (centres undefined) | x | n | n | x | n | x
SMILES | MEKK3 PB1 HTS | PREPL inh | Apaf1 inhib | MEKK2mut PB1 HTS | UBC13 polyUb | MEKK2 WT-MEK5
CCCNC(=O)C(Cc1ccc(Cl)cc1)NC(=O)c1ccc(-c2ccccc2)cc1 (centres undefined) | x | n | n | x | n | x
CCC1CCCCN1CCCNC(=O)C1CCN(c2nnc(-n3cccc3)s2)CC1 (centres undefined) | n | n | n | n | n | 141
COc1ccc(CCN2CC34C=CC(O3)C(C(=O)NCc3ccccc3Cl)C4C2=O)cc1OC (centres undefined) | n | n | n | n | n | n
CC(C)(C)c1ccc(OCC(O)CN2CCN(C(=O)c3ccccc3)CC2)cc1 (centres undefined) | n | n | n | n | n | n
Cc1cc2cc(CNC(=O)c3ccc4c(c3)OCO4)ccc2[nH]1 | n | n | n | n | n | -9.0
Cc1cccc2sc(N(CCCN(C)C)C(=O)c3ccc(C(=O)c4ccccc4)cc3)nc12 | n | n | n | 33.0 | n | 168.0
COc1cc2c(C#N)c(N3CCCCC3)nc(N)c2c(N)n1 | n | n | 97 | n | n | n
O=Cc1cnc(N2CCN(c3ccccc3)CC2)s1 | n | n | n | n | n | n
COc1ccc2cc(OCC(=O)NNC(=O)Nc3ccc(F)cc3)ccc2c1 | n | n | n | n | n | n
COc1ccc(-c2c[n+]3c4n2CCCCC4=C(c2ccc(Br)cc2)C3)cc1 | x | 49 | x | x | x | x
Cc1csc(=O)n1CC(=O)OCC(=O)Nc1ccc(F)c(F)c1 | x | n | n | x | n | x
CN(C)/C=N/NC(=O)c1ccccc1 | n | n | n | n | n | n
CCCn1c(SCC(=O)O)nc2ccccc21 | n | n | n | n | n | n
CN(C)c1ccc(/C=C/c2cc[n+](C)cc2)cc1 | n | n | n | n | n | 28.0
O=C(O)c1ccc2c(c1)S(=O)(=O)c1cc(Cl)ccc1C2=O | x | n | n | x | n | x
CCN(CC)c1ccc(NC(=O)CN2CCN(S(=O)(=O)c3cc(Cl)ccc3OC)CC2)cc1 | n | 72 | n | n | n | n
COc1ccc(OCCSc2ccc(S(=O)(=O)N3CCCC3)cn2)cc1 | x | n | n | x | n | x
Cc1cc(C)c(OCC(O)CN2CCN(c3ccccn3)CC2)c(C)c1 (centres undefined) | n | n | n | n | n | -8.0
CC[C@H](C)[C@@H](NC(=O)O[C@@H]1C(=O)c2cc(Br)ccc2O[C@H]1c1ccc2c(c1)OCO2)C(=O)OC | 78[inhibitor] | x | x | n | x | n
O=C(Cc1ccc(Cl)cc1)N/N=C/c1cccc(O)c1 | n | n | n | n | n | n
CCCCCC#CCC#CCC#CCC#CCCCC(=O)O | n | n | 40.8 | n | n | n
CN1CCN(C(=O)c2ccc3c(c2)N(C)C(=O)/C(=C/c2cccc(Cl)c2)S3)CC1 | n | n | n | n | n | 137.0
Oc1ccc(Cl)cc1CNc1cccc2cccnc12 | n | n | 91 | n | n | n
CCOC(=O)c1c2c(n(C)c1COC)C(=O)C(=O)c1ccc(Br)cc1-2 | n | n | 96.8 | n | n | n
O=C(O)c1cc(S(=O)(=O)NCCOc2ccccc2)ccc1Cl | x | n | n | x | n | x

High-throughput results from PubChem.
